# Test results from ChEMBL document CHEMBL3792365, “Dioxol and dihydrodioxin analogs of 2- and 3-phenylacetonitriles as potent anti-cancer agents with nanomolar activity against a variety of human cancer cells” (2016).
# Key:
# Format in all cases: functional
# [1] = Growth inhibition of human UO31 cells after 48 hrs by sulforhodamine B assay; conditions: UO-31, 48 h
# Procedure, shortened: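 Five-dose testing across the 60-line human tumour cell panel. GI50 is the drug concentration that gives a 50% reduction in net protein increase relative to control cells.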
# M14 = test: Growth inhibition of human M14 cells after 48 hrs by sulforhodamine B assay; conditions: M14, 48 h
# Procedure, shortened: (§1)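 Five-dose testing against a 60-line human tumor cell panel. GI50 is the drug concentration giving a 50% reduction in net protein increase relative to untreated control cells.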
# NCI-H23 [2] = test: Growth inhibition of human NCI-H23 cells after 48 hrs by sulforhodamine B assay; conditions: NCI-H23, 48 h
# Procedure, shortened: (§2)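 Five-dose concentration series run across a panel of 60 human tumour cell lines. GI50 is taken as the drug concentration giving a 50% reduction in net protein increase relative to untreated control cells.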
# 786-0 = test: Growth inhibition of human 786-0 cells after 48 hrs by sulforhodamine B assay; conditions: 786-0, 48 h; procedure, shortened: as §1
# [3] = Growth inhibition of human PC3 cells after 48 hrs by sulforhodamine B assay; conditions: PC-3, 48 h; procedure, shortened: as §2
# [4] = Growth inhibition of human UACC62 cells at 10 uM after 48 hrs by sulforhodamine B assay; conditions: UACC-62, 48 h, values are per cent of control
# A498 = test: Growth inhibition of human A498 cells after 48 hrs by sulforhodamine B assay; conditions: A498, 48 h; procedure, shortened: as §1
# [5] = Growth inhibition of human SW620 cells after 48 hrs by sulforhodamine B assay; conditions: SW-620, 48 h; procedure, shortened: as §2
# [6] = Growth inhibition of human Hs 578T cells after 48 hrs by sulforhodamine B assay; procedure, shortened: as §1
# [7] = Growth inhibition of human RPMI8226 cells after 48 hrs by sulforhodamine B assay; conditions: RPMI-8226, 48 h; procedure, shortened: as §2
# [8] = Growth inhibition of human MOLT4 cells after 48 hrs by sulforhodamine B assay; conditions: MOLT-4, 48 h; procedure, shortened: as §2
# Malme-3M = test: Growth inhibition of human MALME-3M cells at 10 uM after 48 hrs by sulforhodamine B assay; conditions: values are per cent of control
# MDA-MB-435 = test: Growth inhibition of human MDA-MB-435 cells after 48 hrs by sulforhodamine B assay; conditions: MDA-MB-435, 48 h; procedure, shortened: as §1
# MCF7 [9] = test: Growth inhibition of human MCF7 cells at 10 uM after 48 hrs by sulforhodamine B assay; conditions: MCF7, 48 h, values are per cent of control
# [10] = Growth inhibition of human HCT15 cells at 10 uM after 48 hrs by sulforhodamine B assay; conditions: HCT-15, 48 h, values are per cent of control
# KM12 = test: Growth inhibition of human KM12 cells after 48 hrs by sulforhodamine B assay; conditions: KM12, 48 h; procedure, shortened: as §1
# [11] = Growth inhibition of human IGROV1 cells at 10 uM after 48 hrs by sulforhodamine B assay; conditions: IGROV-1, 48 h, values are per cent of control
# MDA-MB-231 = test: Growth inhibition of human MDA-MB-231 cells after 48 hrs by sulforhodamine B assay; conditions: MDA-MB-231, 48 h; procedure, shortened: as §1
# ACHN = test: Growth inhibition of human ACHN cells after 48 hrs by sulforhodamine B assay; procedure, shortened: as §1
# [12] = Growth inhibition of human LOXIMVI cells after 48 hrs by sulforhodamine B assay; conditions: LOX IMVI; procedure, shortened: as §1
# [13] = Growth inhibition of human HCT116 cells after 48 hrs by sulforhodamine B assay; conditions: HCT-116, 48 h; procedure, shortened: as §1
# NCI-H522 [14] = test: Growth inhibition of human NCI-H522 cells after 48 hrs by sulforhodamine B assay; conditions: NCI-H522, 48 h; procedure, shortened: as §2
# [15] = Growth inhibition of human SNB19 cells after 48 hrs by sulforhodamine B assay; conditions: SNB-19, 48 h; procedure, shortened: as §2
# T47D = test: Growth inhibition of human T47D cells at 10 uM after 48 hrs by sulforhodamine B assay; conditions: values are per cent of control
# [16] = Growth inhibition of human HCC2998 cells at 10 uM after 48 hrs by sulforhodamine B assay; conditions: HCC 2998, 48 h, values are per cent of control
# MCF7 [17] = test: Growth inhibition of human MCF7 cells after 48 hrs by sulforhodamine B assay; conditions: MCF7, 48 h; procedure, shortened: as §1
# CCRF-CEM [18] = test: Growth inhibition of human CCRF-CEM cells at 10 uM after 48 hrs by sulforhodamine B assay; conditions: values are per cent of control
# [19] = Growth inhibition of human IGROV1 cells after 48 hrs by sulforhodamine B assay; conditions: IGROV-1, 48 h; procedure, shortened: as §1
# [20] = Growth inhibition of human OVCAR3 cells at 10 uM after 48 hrs by sulforhodamine B assay; conditions: OVCAR-3, 48 h, values are per cent of control
# [21] = Growth inhibition of human PC3 cells at 10 uM after 48 hrs by sulforhodamine B assay; conditions: PC-3, 48 h, values are per cent of control
# SR [22] = test: Growth inhibition of human SR cells at 10 uM after 48 hrs by sulforhodamine B assay; conditions: values are per cent of control
# [23] = Growth inhibition of human RPMI8226 cells at 10 uM after 48 hrs by sulforhodamine B assay; conditions: RPMI-8226, 48 h, values are per cent of control
# [24] = Growth inhibition of human OVCAR3 cells after 48 hrs by sulforhodamine B assay; conditions: OVCAR-3, 48 h; procedure, shortened: as §2
# [25] = Growth inhibition of human Hs 578T cells at 10 uM after 48 hrs by sulforhodamine B assay; conditions: values are per cent of control
# NCI-H23 [26] = test: Growth inhibition of human NCI-H23 cells at 10 uM after 48 hrs by sulforhodamine B assay; conditions: NCI-H23, 48 h, values are per cent of control
# SR [27] = test: Growth inhibition of human SR cells after 48 hrs by sulforhodamine B assay; procedure, shortened: as §2
# NCI-H522 [28] = test: Growth inhibition of human NCI-H522 cells at 10 uM after 48 hrs by sulforhodamine B assay; conditions: NCI-H522, 48 h, values are per cent of control
# A549 = test: Growth inhibition of human A549/ATCC cells after 48 hrs by sulforhodamine B assay; conditions: A549, 48 h; procedure, shortened: as §1
# CCRF-CEM [29] = test: Growth inhibition of human CCRF-CEM cells after 48 hrs by sulforhodamine B assay; procedure, shortened: as §1
# MDA-MB-468 = test: Growth inhibition of human MDA-MB-468 cells after 48 hrs by sulforhodamine B assay; conditions: MDA-MB-468, 48 h; procedure, shortened: as §1
# [30] = Growth inhibition of human UACC257 cells at 10 uM after 48 hrs by sulforhodamine B assay; conditions: UACC-257, 48 h, values are per cent of control
# SK-MEL-5 = test: Growth inhibition of human SK-MEL-5 cells after 48 hrs by sulforhodamine B assay; conditions: SK-MEL-5, 48 h; procedure, shortened: as §2
structure (smiles),measurement,setting,value
N#C/C(=C\c1cccc2ccccc12)c1ccc2c(c1)OCO2,GI50,[1],6.48 µM
same,GI50,M14,3.13 µM
same,GI50,NCI-H23 [2],6.45 µM
same,GI50,786-0,5.62 µM
same,GI50,[3],5.52 µM
same,"growth, % of control at 10 µM",[4],44.7%
same,GI50,A498,1.17 µM
same,GI50,[5],3.72 µM
same,GI50,[6],3.54 µM
same,GI50,[7],4.49 µM
same,GI50,[8],4.99 µM
same,"growth, % of control at 10 µM",Malme-3M,73.3%
same,GI50,MDA-MB-435,0.43 µM
same,"growth, % of control at 10 µM",MCF7 [9],26.1%
same,"growth, % of control at 10 µM",[10],40.6%
same,GI50,KM12,3.77 µM
same,"growth, % of control at 10 µM",[11],68.8%
same,GI50,MDA-MB-231,5.11 µM
same,GI50,ACHN,4.52 µM
same,GI50,[12],4.22 µM
same,GI50,[13],3.72 µM
same,GI50,NCI-H522 [14],2.89 µM
same,GI50,[15],6.29 µM
same,"growth, % of control at 10 µM",T47D,67.9%
same,"growth, % of control at 10 µM",[16],68.8%
same,GI50,MCF7 [17],1.99 µM
same,"growth, % of control at 10 µM",CCRF-CEM [18],52.3%
same,GI50,[19],5.95 µM
same,"growth, % of control at 10 µM",[20],46.8%
same,"growth, % of control at 10 µM",[21],80.1%
same,"growth, % of control at 10 µM",SR [22],23.8%
same,"growth, % of control at 10 µM",[23],77%
same,GI50,[24],4.18 µM
same,"growth, % of control at 10 µM",[25],65.5%
same,"growth, % of control at 10 µM",NCI-H23 [26],77.7%
same,GI50,SR [27],1.6 µM
same,"growth, % of control at 10 µM",NCI-H522 [28],47.6%
same,GI50,A549,5 µM
same,GI50,CCRF-CEM [29],3.65 µM
same,GI50,MDA-MB-468,2.11 µM
same,"growth, % of control at 10 µM",[30],103%
same,GI50,SK-MEL-5,3.2 µM
